An excerpt weighted towards active compounds, which were near 2.1% of everything screened.
MLL AF4-AF9 inh: blocks AF4 peptide binding to human AF9; P42568; AlphaScreen, biotin-AF4 peptide binding to FLAG-AF9; inhibition, % at 10 µM; 0.47% of 350,000 active; AID 651704;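 active = every replicate reaching a set inhibition limit, whatever the replicate mean, cut at about 25% in these data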;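 also: 0% = plate neutral control median and 100% = total signal loss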
Target sequence (P42568 whole entry, looked up): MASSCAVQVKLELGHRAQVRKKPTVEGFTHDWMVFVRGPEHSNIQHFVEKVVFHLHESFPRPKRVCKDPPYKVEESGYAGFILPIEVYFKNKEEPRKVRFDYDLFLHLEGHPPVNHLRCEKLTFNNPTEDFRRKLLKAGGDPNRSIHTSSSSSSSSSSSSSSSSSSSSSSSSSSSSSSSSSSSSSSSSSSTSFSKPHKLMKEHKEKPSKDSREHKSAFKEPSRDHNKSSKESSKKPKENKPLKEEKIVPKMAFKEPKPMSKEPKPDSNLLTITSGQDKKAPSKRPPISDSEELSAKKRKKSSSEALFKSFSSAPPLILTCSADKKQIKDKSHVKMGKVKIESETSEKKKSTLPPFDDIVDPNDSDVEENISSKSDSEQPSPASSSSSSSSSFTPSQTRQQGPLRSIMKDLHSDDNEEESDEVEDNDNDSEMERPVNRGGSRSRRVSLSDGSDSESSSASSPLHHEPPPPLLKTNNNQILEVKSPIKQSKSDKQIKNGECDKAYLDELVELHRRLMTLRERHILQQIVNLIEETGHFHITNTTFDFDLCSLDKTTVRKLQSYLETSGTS
PGC1a acetyl inh: lowers PGC1a acetylation signal in U2OS cells | inhibition, % at 15.6 µM | AlphaScreen anti-acetyl-lysine; with virally co-expressed GCN5 acetyltransferase | 0.17% of 350,000 active | AID 651687;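 active = every replicate shows inhibition of at least 40%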;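 also: 0% = neutral control wells and 100% = positive control wells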
GSIS activator: GLuc luminescence reporter in INS-1E cells, primary screen for activators of glucose-dependent secretion of insulin; INS-1E GLuc reporter insulin secretion, 2-3 h; activation, % at 16.6 µM; 0.61% of 370,000 active;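 active = lowest replicate activation of at least 40%, so every replicate reaches that level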;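 also: 0% = median of neutral control wells and 100% = median of IBMX positive control wells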
EWS-Fli block: inhibitors of EWS/Fli oncoprotein transcriptional activity. AID 651661. A673 NR0B1-luciferase reporter, viability-normalised. 0.67% of 350,000 active. inhibition, % at 12.6 µM;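 active = mean inhibition of at least 50% after viability correction, with every replicate also passing that limit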;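 also: firefly luciferase signal divided by Alamar Blue viability fluorescence both relative to DMSO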
Xi reactivation: reactivates the inactive X chromosome in mouse fibroblasts. XiGFP mouse fibroblasts, % GFP-positive cells imaging, 3 d; cells co-treated with 5-aza-dC sensitizer; scaled so ellipticine positive control = 100%. activation, % at 7.58 µM. 0.055% of 360,000 active. AID 743238;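 active = mean normalized replicate activation at least 10% and every replicate at or above 10%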;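 also: 0% = median of on-plate neutral control wells and 100% = ellipticine 6 µM median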
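System: 68-5-11 XiGFP fibroblast line; Timing: 3 days compound exposure; Compound dosing: one concentration, pinned; Benchmarks: positive control ellipticine, 6 µM final; Buffer or medium: DMEM containing 5-aza-dC.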
PAX8 reporter: inhibitors of PAX8 transcriptional activity in RMG-I cells; RMG-I TPO-luciferase reporter, SteadyGlo, 24 h; inhibition, % at 12.6 µM; 1.2% of 360,000 active;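 active = mean replicate inhibition at least 60% with every replicate also reaching 60%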;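 also: luciferase light reporting Pax8 driven TPO promoter activity; plate controls were median of neutral control wells for no effect and mitoxantrone controls for full effect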
* marks the source's active call; other numbers are inactive results.

For CCCCc1c(-c2ccccc2OC)ncn1Cc1ccc(Br)cc1 the results were GSIS activator -33, EWS-Fli block 7, Xi reactivation 0 and PAX8 reporter -6.
Screening O=C1NC[C@@H](c2ccccc2)OC(=O)[C@H](Cc2ccc(F)cc2)C/C=C\C[C@H]1CC(=O)N(CCO)Cc1ccccc1 returned MLL AF4-AF9 inh 2, PGC1a acetyl inh 9, GSIS activator -31, EWS-Fli block 0, Xi reactivation 0 and PAX8 reporter 22.
For Cn1c(=O)cc(Nc2ccccc2)[nH]c1=O the results were MLL AF4-AF9 inh -1, PGC1a acetyl inh 0, GSIS activator 10, EWS-Fli block 11, Xi reactivation 0 and PAX8 reporter 7.
COc1ccc(-c2nnc3sc(-c4ccco4)nn23)cc1OC was read as PGC1a acetyl inh 19, GSIS activator 59* and PAX8 reporter -13.
Screening CC(=O)N1CCN(c2ccc(NC(=O)c3ccc(Br)o3)cc2Cl)CC1 returned MLL AF4-AF9 inh -7, PGC1a acetyl inh 19, GSIS activator 2, EWS-Fli block -61, Xi reactivation 0 and PAX8 reporter -14.
For COc1ccc(-c2nc(N)ncc2-c2ccc(OC)c(OC)c2)c(O)c1 the results were MLL AF4-AF9 inh 6, PGC1a acetyl inh 10, GSIS activator 49*, EWS-Fli block -18, Xi reactivation 0 and PAX8 reporter 24.
Cc1cc(C)n(/C(=C\N(C)C)C(=O)c2ccc(Cl)cc2)n1 was read as MLL AF4-AF9 inh -1, PGC1a acetyl inh -3, GSIS activator 19, EWS-Fli block 2, Xi reactivation 0 and PAX8 reporter -8.
`C[C@H]1CCCCO[C@H](CN(C)S(=O)(=O)c2ccc(Cl)cc2)[C@@H](C)CN([C@@H](C)CO)C(=O)c2cc(NS(=O)(=O)c3ccc(Cl)cc3)ccc2O1` gave PGC1a acetyl inh 6, GSIS activator 27, EWS-Fli block 9, Xi reactivation 0 and PAX8 reporter 83*.
For O=C(NC1CCC1)[C@H]1[C@H](CO)[C@H]2Cn3c(ccc(-c4ccc(F)cc4)c3=O)[C@@H]1N2Cc1cocn1 the results were MLL AF4-AF9 inh -6, GSIS activator 0, EWS-Fli block -2, Xi reactivation 0 and PAX8 reporter -22.
For N#CCSc1nc2ccccc2c(=O)n1C1CCCCC1 the results were MLL AF4-AF9 inh -3, PGC1a acetyl inh -5, GSIS activator 53*, EWS-Fli block 5, Xi reactivation 0 and PAX8 reporter -27.
Screening O=C(C#Cc1ccccc1)c1ccco1 returned MLL AF4-AF9 inh -1, GSIS activator 3, EWS-Fli block 64*, Xi reactivation 3 and PAX8 reporter 124*.
`COC(=O)C1=CN(Cc2ccc(OC)cc2)C=C(C(=O)OC)C1c1cccs1` gave MLL AF4-AF9 inh -13, GSIS activator -8, EWS-Fli block 1, Xi reactivation 0 and PAX8 reporter 5.
For CCCNC(=O)[C@H]1[C@H](CO)[C@H]2Cn3c(ccc(-c4ccccc4OC)c3=O)[C@H]2N1CC the results were MLL AF4-AF9 inh -1, GSIS activator 11, EWS-Fli block -6, Xi reactivation 0 and PAX8 reporter 4.
Screening COc1ccccc1CNc1nc(NCc2ccccc2OC)c2sccc2n1 returned MLL AF4-AF9 inh 2, PGC1a acetyl inh 8, GSIS activator -27, EWS-Fli block 3, Xi reactivation 0 and PAX8 reporter 3.
Screening CCC(=O)Nc1ccc2c(c1)C(=O)N(C)C[C@@H](OC)[C@H](C)CN(C(=O)COC)[C@@H](C)CO2 returned MLL AF4-AF9 inh -1, PGC1a acetyl inh 11, GSIS activator 17, EWS-Fli block -1, Xi reactivation 1 and PAX8 reporter 16.
`Cc1csc(NC(=O)CCSCCc2ccccn2)n1` gave MLL AF4-AF9 inh 42*, PGC1a acetyl inh -7, GSIS activator 0, EWS-Fli block -1, Xi reactivation 0 and PAX8 reporter -4.
For O=C(c1ccccc1)C(CN1CCCCC1)c1ccccc1 (centres undefined) the results were MLL AF4-AF9 inh -1, PGC1a acetyl inh -21, GSIS activator 6, EWS-Fli block 69*, Xi reactivation 1 and PAX8 reporter 69*.

Source: PubChem BioAssay
